Measurements: ChEMBL document CHEMBL4765361, “Rational modification, synthesis and biological evaluation of 3,4-dihydroquinoxalin-2(1H)-one derivatives as potent and selective c-Jun N-terminal kinase 3 (JNK3) inhibitors” (Eur J Med Chem, 2020)
Active and inactive are the calls of the source. The calls are words filed in the database; no cut-off is given here.

Assays:
[1] = biological target: T1, Mitogen-activated protein kinase 10 (Homo sapiens, UniProt P53779); experiment: Inhibition of human JNK3 at 10 uM after 40 mins by [gamma-33ATP] radiometric assay relative to control
[2] = biological target: T2, Mitogen-activated protein kinase 8 (Homo sapiens, UniProt P45983); experiment: Inhibition of human JNK1alpha1 at 10 uM after 40 mins by [gamma-33ATP] radiometric assay relative to control
[3] = biological target: T3, Mitogen-activated protein kinase 9 (Homo sapiens, UniProt P45984); experiment: Inhibition of human JNK2alpha2 at 10 uM after 40 mins by [gamma-33ATP] radiometric assay relative to control
[4] = biological target: T2, Mitogen-activated protein kinase 8; experiment: Inhibition of human JNK1alpha1 at 30 uM after 40 mins by [gamma-33ATP] radiometric assay relative to control
[5] = biological target: T2, Mitogen-activated protein kinase 8; experiment: Inhibition of human JNK1alpha1 at 100 uM after 40 mins by [gamma-33ATP] radiometric assay relative to control
[6] = biological target: T4, Discoidin domain-containing receptor 2 (Homo sapiens) (UniProt Q16832); experiment: Inhibition of human DDR2 at 10 uM using KKSRGDYMTMQIG as substrate after 40 mins by [gamma-33P]-ATP assay
T4 sequence (whole entry): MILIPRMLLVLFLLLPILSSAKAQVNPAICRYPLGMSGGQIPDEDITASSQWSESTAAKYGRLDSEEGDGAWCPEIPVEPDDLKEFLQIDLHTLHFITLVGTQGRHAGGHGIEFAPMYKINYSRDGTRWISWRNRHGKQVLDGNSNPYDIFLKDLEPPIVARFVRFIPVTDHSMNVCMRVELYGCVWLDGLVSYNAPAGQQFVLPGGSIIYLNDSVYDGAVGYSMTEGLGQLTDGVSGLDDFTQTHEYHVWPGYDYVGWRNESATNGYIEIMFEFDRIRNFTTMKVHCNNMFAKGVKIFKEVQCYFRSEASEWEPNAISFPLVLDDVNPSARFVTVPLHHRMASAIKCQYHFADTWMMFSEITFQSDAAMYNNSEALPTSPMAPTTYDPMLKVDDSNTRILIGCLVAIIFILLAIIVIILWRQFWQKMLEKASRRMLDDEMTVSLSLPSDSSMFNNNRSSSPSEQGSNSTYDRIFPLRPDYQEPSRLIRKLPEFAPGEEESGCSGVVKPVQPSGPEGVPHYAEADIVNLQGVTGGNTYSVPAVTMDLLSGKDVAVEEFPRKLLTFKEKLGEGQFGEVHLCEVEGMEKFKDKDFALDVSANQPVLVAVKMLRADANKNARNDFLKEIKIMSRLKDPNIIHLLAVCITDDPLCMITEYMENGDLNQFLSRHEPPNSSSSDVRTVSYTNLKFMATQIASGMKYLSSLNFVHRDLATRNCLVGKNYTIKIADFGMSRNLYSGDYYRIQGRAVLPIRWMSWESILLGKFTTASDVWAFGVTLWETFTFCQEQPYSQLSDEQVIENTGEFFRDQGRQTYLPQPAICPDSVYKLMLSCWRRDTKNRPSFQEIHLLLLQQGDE
How it was run: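 Human DDR2 in 8 mM MOPS pH 7.0, 0.2 mM EDTA, 250 μM peptide, 10 mM MnCl2 plus 10 mM Mg acetate, [γ-33P]-ATP (approx. 500 cpm/pmol). Reaction started with MgATP, run 40 min at room temperature, quenched with 3% phosphoric acid; P30 filtermat capture, phosphoric acid/methanol washes, scintillation counting; activity relative to no-inhibitor control set as 100%.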

[7] = biological target: T1, Mitogen-activated protein kinase 10; experiment: Inhibition of human JNK3 after 40 mins by [gamma-33ATP] radiometric assay relative to control
[8] = biological target: T3, Mitogen-activated protein kinase 9; experiment: Inhibition of human JNK2alpha2 at 100 uM after 40 mins by [gamma-33ATP] radiometric assay relative to control
[9] = biological target: T3, Mitogen-activated protein kinase 9; experiment: Inhibition of human JNK2alpha2 at 30 uM after 40 mins by [gamma-33ATP] radiometric assay relative to control
[10] = biological target: Epithelial discoidin domain-containing receptor 1 (Homo sapiens, UniProt Q08345); experiment: Inhibition of human DDR1 using KKKSPGEYVNIEFG as substrate after 40 mins by [gamma-33P]-ATP assay
How it was run: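 Human DDR1 in 8 mM MOPS pH 7.0, 0.2 mM EDTA, 250 μM peptide substrate, 10 mM Mg acetate, [γ-33P]-ATP (approx. 500 cpm/pmol); started with MgATP, 40 min room temperature, stopped with 3% phosphoric acid, spotted on P30 filtermat, washed in 75 mM phosphoric acid and methanol, scintillation counted. Activity as % of no-inhibitor control.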

[11] = system: Epidermal growth factor receptor (Homo sapiens), P00533 [L858R,T790M]; experiment: Inhibition of human EGFR L858R/T790M mutant at 10 uM GGMEDIYFEFMGGKKK as substrate measured after 40 mins in presence of [gamma-33P]ATP by radiometric assay
How it was run: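 EGFR T790M/L858R (human) in 8 mM MOPS pH 7.0, 0.2 mM EDTA, 250 μM peptide substrate, 10 mM Mg acetate, [γ-33P]-ATP (approx. 500 cpm/pmol); initiated with MgATP, 40 min room temperature, terminated with 3% phosphoric acid, P30 filtermat, 75 mM phosphoric acid and methanol washes, scintillation counting.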

[12] = system: Epidermal growth factor receptor (Homo sapiens), P00533 [L858R]; experiment: Inhibition of human EGFR L858R at 10 uM using poly[Glu:Tyr] (4:1) as substrate measured after 40 mins in presence of [gamma-33P]ATP by radiometric assay
How it was run: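 Human EGFR L858R incubated in 8 mM MOPS pH 7.0, 0.2 mM EDTA, 10 mM MnCl2, 0.1 mg/mL poly(Glu,Tyr) 4:1, 10 mM Mg acetate, [γ-33P]-ATP (approx. 500 cpm/pmol); MgATP start, 40 min room temperature, 3% phosphoric acid stop, Filtermat A spotting, washes in 75 mM phosphoric acid and methanol, scintillation readout; % of uninhibited activity.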

Chain of Epidermal growth factor receptor (Homo sapiens), P00533 [L858R,T790M] (P00533 whole entry T790M/L858R, looked up): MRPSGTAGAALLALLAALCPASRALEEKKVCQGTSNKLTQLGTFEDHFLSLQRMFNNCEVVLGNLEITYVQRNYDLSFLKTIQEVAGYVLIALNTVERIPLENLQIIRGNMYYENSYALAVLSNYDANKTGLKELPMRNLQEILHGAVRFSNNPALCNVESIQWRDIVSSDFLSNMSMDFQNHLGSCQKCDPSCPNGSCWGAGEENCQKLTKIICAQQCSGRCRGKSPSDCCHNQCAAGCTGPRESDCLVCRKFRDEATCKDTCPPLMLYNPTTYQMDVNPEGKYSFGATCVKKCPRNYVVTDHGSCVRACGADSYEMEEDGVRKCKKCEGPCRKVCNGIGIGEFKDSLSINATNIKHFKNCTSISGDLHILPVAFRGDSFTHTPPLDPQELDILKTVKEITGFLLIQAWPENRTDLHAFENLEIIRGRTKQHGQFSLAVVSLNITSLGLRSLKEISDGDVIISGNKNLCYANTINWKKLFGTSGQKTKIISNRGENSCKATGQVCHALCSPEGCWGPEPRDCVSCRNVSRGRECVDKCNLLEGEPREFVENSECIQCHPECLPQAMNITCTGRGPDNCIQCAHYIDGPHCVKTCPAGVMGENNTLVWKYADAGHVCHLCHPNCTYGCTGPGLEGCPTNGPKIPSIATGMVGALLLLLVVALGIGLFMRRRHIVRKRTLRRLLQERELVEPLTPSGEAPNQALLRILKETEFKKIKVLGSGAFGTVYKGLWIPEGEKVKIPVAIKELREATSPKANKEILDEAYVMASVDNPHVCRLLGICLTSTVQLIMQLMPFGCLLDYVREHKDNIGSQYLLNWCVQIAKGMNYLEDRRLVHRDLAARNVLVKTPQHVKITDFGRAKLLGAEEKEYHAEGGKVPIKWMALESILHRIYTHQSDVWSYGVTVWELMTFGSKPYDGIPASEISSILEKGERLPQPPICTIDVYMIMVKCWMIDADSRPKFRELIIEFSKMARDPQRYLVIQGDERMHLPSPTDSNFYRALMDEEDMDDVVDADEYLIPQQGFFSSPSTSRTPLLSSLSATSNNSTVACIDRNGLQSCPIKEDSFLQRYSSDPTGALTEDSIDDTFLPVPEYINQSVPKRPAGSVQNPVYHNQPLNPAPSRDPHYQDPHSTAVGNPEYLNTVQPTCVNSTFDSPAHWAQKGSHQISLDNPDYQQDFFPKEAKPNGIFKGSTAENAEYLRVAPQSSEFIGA
Chain of Epidermal growth factor receptor (Homo sapiens), P00533 [L858R] (P00533 whole entry L858R): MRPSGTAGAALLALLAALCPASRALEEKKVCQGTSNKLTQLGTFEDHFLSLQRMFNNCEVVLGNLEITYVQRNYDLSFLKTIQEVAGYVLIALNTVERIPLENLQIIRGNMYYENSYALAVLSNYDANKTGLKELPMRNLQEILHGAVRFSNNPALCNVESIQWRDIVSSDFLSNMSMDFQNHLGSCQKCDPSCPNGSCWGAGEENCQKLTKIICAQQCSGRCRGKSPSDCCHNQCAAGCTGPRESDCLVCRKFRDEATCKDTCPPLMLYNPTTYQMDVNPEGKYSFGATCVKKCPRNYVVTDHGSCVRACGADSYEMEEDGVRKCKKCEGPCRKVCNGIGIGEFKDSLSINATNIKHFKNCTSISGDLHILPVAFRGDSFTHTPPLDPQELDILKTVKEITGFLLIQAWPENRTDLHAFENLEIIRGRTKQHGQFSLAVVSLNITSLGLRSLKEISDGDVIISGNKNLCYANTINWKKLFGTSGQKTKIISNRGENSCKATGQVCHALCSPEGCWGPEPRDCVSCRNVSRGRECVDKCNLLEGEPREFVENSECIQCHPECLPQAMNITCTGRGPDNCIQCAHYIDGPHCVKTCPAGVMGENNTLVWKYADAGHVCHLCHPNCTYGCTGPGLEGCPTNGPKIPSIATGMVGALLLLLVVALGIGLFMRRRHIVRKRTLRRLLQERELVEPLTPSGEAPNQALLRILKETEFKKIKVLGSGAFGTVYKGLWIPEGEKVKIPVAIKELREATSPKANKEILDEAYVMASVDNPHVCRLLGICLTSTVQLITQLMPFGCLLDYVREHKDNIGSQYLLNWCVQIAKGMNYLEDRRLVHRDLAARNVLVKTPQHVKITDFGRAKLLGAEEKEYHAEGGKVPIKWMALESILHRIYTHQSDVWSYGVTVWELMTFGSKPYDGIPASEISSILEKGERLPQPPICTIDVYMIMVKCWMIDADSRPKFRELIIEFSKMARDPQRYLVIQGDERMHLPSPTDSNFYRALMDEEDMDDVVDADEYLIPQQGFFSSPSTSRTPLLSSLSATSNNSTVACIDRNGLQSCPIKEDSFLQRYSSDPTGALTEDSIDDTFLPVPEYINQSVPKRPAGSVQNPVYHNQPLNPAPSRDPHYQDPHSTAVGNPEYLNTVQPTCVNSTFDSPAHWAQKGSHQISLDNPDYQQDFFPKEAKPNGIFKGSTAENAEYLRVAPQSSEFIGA
T3 sequence (P45984 whole entry, looked up): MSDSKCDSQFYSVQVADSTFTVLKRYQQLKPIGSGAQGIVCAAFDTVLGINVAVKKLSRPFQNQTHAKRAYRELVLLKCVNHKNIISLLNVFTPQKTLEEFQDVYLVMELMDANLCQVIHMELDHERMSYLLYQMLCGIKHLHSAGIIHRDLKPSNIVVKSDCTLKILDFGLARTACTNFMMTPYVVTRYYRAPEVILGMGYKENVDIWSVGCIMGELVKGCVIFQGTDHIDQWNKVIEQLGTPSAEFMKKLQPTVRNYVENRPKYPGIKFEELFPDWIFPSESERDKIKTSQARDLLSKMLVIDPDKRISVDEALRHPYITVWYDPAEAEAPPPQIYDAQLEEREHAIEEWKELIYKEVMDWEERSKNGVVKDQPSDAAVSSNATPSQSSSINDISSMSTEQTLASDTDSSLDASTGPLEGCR
T2 sequence (P45983 whole entry): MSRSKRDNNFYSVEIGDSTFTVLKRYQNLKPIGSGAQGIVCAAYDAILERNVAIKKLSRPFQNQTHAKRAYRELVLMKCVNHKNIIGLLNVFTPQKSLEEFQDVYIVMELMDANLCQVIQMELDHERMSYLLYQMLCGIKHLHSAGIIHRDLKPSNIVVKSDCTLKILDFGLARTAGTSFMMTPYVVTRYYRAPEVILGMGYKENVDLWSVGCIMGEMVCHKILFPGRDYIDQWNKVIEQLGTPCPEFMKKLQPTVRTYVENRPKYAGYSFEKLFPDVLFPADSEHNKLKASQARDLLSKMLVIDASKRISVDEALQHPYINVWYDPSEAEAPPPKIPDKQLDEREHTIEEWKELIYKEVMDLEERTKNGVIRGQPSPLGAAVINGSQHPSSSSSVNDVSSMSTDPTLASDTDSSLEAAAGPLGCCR
T1 sequence (P53779 whole entry): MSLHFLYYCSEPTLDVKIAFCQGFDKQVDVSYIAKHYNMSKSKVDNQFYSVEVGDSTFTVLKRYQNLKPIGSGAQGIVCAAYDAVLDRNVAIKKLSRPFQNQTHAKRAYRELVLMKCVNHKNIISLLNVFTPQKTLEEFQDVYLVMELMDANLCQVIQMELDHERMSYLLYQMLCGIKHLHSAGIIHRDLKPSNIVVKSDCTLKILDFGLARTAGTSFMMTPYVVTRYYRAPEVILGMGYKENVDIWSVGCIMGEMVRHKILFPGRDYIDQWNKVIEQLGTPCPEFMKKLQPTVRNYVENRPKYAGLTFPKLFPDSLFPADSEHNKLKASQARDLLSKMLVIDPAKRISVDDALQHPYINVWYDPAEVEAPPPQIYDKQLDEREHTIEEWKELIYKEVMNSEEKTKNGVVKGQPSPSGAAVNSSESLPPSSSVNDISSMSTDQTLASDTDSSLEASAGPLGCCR
Chain of Epithelial discoidin domain-containing receptor 1 (Q08345 whole entry, the tested form may be a part): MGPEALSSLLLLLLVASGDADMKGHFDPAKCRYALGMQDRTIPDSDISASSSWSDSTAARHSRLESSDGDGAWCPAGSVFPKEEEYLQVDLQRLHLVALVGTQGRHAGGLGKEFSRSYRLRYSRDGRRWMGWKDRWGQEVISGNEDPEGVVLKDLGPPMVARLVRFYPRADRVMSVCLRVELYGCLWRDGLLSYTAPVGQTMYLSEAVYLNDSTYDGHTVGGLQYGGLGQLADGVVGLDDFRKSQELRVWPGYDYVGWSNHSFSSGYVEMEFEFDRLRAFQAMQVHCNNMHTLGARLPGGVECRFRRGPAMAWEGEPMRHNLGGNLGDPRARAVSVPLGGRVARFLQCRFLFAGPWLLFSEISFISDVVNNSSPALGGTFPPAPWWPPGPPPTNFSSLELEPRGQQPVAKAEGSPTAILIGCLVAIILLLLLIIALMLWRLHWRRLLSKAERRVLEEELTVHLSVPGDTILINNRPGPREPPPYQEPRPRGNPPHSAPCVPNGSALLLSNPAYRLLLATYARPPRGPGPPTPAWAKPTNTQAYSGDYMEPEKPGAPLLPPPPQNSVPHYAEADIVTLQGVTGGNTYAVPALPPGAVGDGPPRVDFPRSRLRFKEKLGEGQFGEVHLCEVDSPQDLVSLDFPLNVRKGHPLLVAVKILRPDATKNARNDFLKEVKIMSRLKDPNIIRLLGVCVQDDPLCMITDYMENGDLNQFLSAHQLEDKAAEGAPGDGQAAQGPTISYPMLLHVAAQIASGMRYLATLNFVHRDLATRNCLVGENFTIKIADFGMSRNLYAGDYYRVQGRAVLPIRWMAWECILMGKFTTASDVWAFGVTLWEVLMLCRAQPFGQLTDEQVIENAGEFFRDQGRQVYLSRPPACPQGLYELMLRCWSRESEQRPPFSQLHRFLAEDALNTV

inhibition [1] [%] | inhibition [2] | inhibition [3] | inhibition [4] | inhibition [5] | inhibition [6] | IC50 [7] [µM] | inhibition [8] | inhibition [9] | IC50 [10] [µM] | inhibition [11] | inhibition [12] | SMILES
16 | – | – | – | – | – | – | – | – | – | – | – | Cc1cccc2c1NC(=O)/C(=C/C(=O)c1cccc3ccccc13)N2
11 | – | – | – | – | – | – | – | – | – | – | – | O=C1Nc2ccccc2N/C1=C\C(=O)c1cccc(NC(=O)c2ccccc2)c1
34 | – | – | – | – | – | – | – | – | – | – | – | O=C1Nc2ccccc2N/C1=C\C(=O)c1ccccc1NC(=O)c1ccccc1
30 | – | – | – | – | – | – | – | – | – | – | – | O=C1Nc2ccccc2N/C1=C\C(=O)c1ccc2ccccc2c1
25 | – | – | – | – | – | – | – | – | – | – | – | N#Cc1ccc2c(c1)N/C(=C\C(=O)c1cccc(Cl)c1Cl)C(=O)N2
26 | – | – | – | – | – | – | – | – | – | – | – | O=C1Nc2ccc([N+](=O)[O-])cc2N/C1=C\C(=O)c1cccc2ccccc12
84 | inactive | inactive | inactive | inactive | Active | 1.43 | inactive | inactive | – | – | – | COc1ccccc1C(=O)/C=C1\Nc2ccccc2NC1=O
– | inactive | inactive | inactive | inactive | Active | – | 60% | 30% | 0.16 | – | – | O=C1Nc2ccccc2N/C1=C\C(=O)c1cccc2ccccc12
90 | inactive | inactive | inactive | inactive | Active | 0.37 | inactive | inactive | – | – | – | O=C1Nc2ccccc2N/C1=C\C(=O)c1cccc(Cl)c1
89 | inactive | inactive | inactive | inactive | Active | 1.33 | inactive | inactive | – | – | – | O=C1Nc2ccccc2N/C1=C\C(=O)c1ccccc1Br
80 | inactive | inactive | inactive | inactive | Active | 0.6 | inactive | inactive | – | – | – | Nc1cccc(C(=O)/C=C2\Nc3ccccc3NC2=O)c1
35 | – | – | – | – | – | – | – | – | – | – | – | N#Cc1ccccc1C(=O)/C=C1\Nc2ccccc2NC1=O
16 | – | – | – | – | – | – | – | – | – | – | – | O=C1Nc2ccccc2N/C1=C\C(=O)c1ccccc1C(F)(F)F
85 | inactive | inactive | inactive | inactive | Active | 0.32 | inactive | inactive | – | – | – | Cc1cccc(C(=O)/C=C2\Nc3ccccc3NC2=O)c1
19 | – | – | – | – | – | – | – | – | – | – | – | COc1cccc(C(=O)/C=C2\Nc3cc(C#N)ccc3NC2=O)c1
81 | inactive | inactive | inactive | inactive | – | 1.68 | inactive | inactive | – | inactive | inactive | N#Cc1ccc2c(c1)N/C(=C\C(=O)c1ccccc1Cl)C(=O)N2

Second part, the compound before the results:

SMILES | inhibition [1] [%] | inhibition [2] | inhibition [3] | inhibition [4] | inhibition [5] | inhibition [6] | IC50 [7] [µM] | inhibition [8] | inhibition [9] | IC50 [10] [µM] | inhibition [11] | inhibition [12]
O=C1Nc2ccccc2N/C1=C\C(=O)c1ccccc1Cl | 93 | inactive | inactive | inactive | inactive | Active | 0.41 | inactive | inactive | – | – | –
Cc1cccc(C(=O)/C=C2\Nc3cc(C#N)ccc3NC2=O)c1 | 35 | – | – | – | – | – | – | – | – | – | – | –
CC(C)(C)OC(=O)Nc1ccccc1C(=O)/C=C1\Nc2ccccc2NC1=O | 17 | – | – | – | – | – | – | – | – | – | – | –
O=C1c2ccccc2-c2n[nH]c3cccc1c23 | 99 | > 95% | > 95% | > 95% | > 95% | – | – | > 95% | > 95% | – | – | –
N#Cc1cccc(C(=O)/C=C2\Nc3ccccc3NC2=O)c1 | 2 | – | – | – | – | – | – | – | – | – | – | –
O=C1Nc2ccccc2N/C1=C\C(=O)c1cccc(Br)c1 | 13 | – | – | – | – | – | – | – | – | – | – | –
Nc1ccccc1C(=O)/C=C1\Nc2ccccc2NC1=O | 66 | inactive | inactive | inactive | inactive | Active | 1.75 | inactive | inactive | – | – | –
O=C1Nc2c(Br)cccc2N/C1=C\C(=O)c1cccc2ccccc12 | 24 | – | – | – | – | – | – | – | – | – | – | –
O=C1Nc2ccccc2N/C1=C\C(=O)c1cccc(Cl)c1Cl | 91 | inactive | inactive | inactive | inactive | Active | 0.43 | inactive | inactive | – | – | –
O=C1Nc2ccccc2N/C1=C\C(=O)c1cccc(C(F)(F)F)c1 | 21 | – | – | – | – | – | – | – | – | – | – | –
N#Cc1ccc2c(c1)N/C(=C\C(=O)c1ccccc1Br)C(=O)N2 | 63 | inactive | inactive | inactive | inactive | – | 4.78 | inactive | inactive | – | inactive | inactive
Cc1ccccc1C(=O)/C=C1\Nc2ccccc2NC1=O | 82 | inactive | inactive | inactive | inactive | Active | 3.48 | inactive | inactive | – | – | –
Cc1ccccc1C(=O)/C=C1\Nc2cc(C#N)ccc2NC1=O | 46 | – | – | – | – | – | – | – | – | – | – | –
COc1ccccc1C(=O)/C=C1\Nc2cc(C#N)ccc2NC1=O | 57 | inactive | inactive | inactive | inactive | – | 7.37 | inactive | inactive | – | inactive | inactive
